Source: ChEMBL document CHEMBL4699489, “Optimized Opioid-Neurotensin Multitarget Peptides: From Design to Structure-Activity Relationship Studies” (J Med Chem, 2020)
Active and inactive are the calls of the source. Numbered stars: 1 amine (or outer) side, 2 acyl side, 3 side chain; on linkers, the order of the positions; unused ones are H or OH. Square brackets hold non-standard residues; d marks the D form. Peptide text beside a SMILES is read from it. X1 = O=C1[C@@H](N[*:1])Cc2ccccc2CN1CCC(=O)[*:2]; X2 = O=C([C@@H]1Cc2cc(O)ccc2CN1[*:1])[*:2]; Dmt = Cc1cc(O)cc(C)c1C[C@H](N)C(=O)O; β3hR = N=C(N)NCCC[C@H](N)CC(=O)O; Tle = CC(C)(C)[C@H](N)C(=O)O

Key:
[1] = system: Mus musculus; assay: Antinociceptive activity in CD-1 mouse model of thermal-induced nociception assessed as maximum possible effect at 1.82 umol/kg, sc measured at 1 hr by tail-flick test; type: functional; details: dose 1.82 µmol/kg
[2] = molecular target: T1, Kappa-type opioid receptor (Homo sapiens, UniProt P41145); assay: Displacement of [3H]-U69593 from recombinant human kappa opioid receptor expressed in CHO cell membrane incubated for 60 mins by liquid scintillation counting method; type: cell membranes
Procedure, shortened: (§1)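 Membranes from CHO-hMOR, -hDOR or -hKOR cells, homogenized and washed in 50 mM Tris-HCl pH 7.4. Membranes (15–20 μg) incubated with [3H]DAMGO (MOR), [3H]diprenorphine (DOR) or [3H]U69,593 (KOR) plus graded peptide, 60 min at 25 °C. Nonspecific binding with 1–10 μM of the unlabelled ligand. GF/C filtration, scintillation counting. Ki by Cheng–Prusoff. Duplicate, three independent experiments.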

[3] = molecular target: T2, Mu-type opioid receptor (Homo sapiens, UniProt P35372); assay: Displacement of [3H]-DAMGO from recombinant human mu opioid receptor expressed in CHO cell membrane incubated for 60 mins by liquid scintillation counting method; type: cell membranes; procedure, shortened: as §1
[4] = molecular target: T3, Delta-type opioid receptor (Homo sapiens, UniProt P41143); assay: Agonist activity at human DOR stably expressed in CHO cell membranes assessed as stimulation of [35S]-GTPgammaS binding incubated for 1 hr by liquid scintillation counting assay; type: functional
Procedure, shortened: (§2)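 Membranes from CHO cells stably expressing hMOR, hDOR or hKOR, prepared in 20 mM HEPES, 10 mM MgCl2, 100 mM NaCl, pH 7.4. Membranes (5–10 μg) incubated with 0.05 nM [35S]GTPγS, 10 μM GDP and graded peptide concentrations, 60 min at 25 °C. Nonspecific binding with 10 μM GTPγS, basal without ligand. GF/B filtration, scintillation counting. EC50 and Emax by nonlinear regression; Emax relative to DAMGO, DPDPE or U69,593. Duplicate, three independent experiments.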

[5] = molecular target: T3, Delta-type opioid receptor; assay: Displacement of [3H]-Diprenorphine from recombinant human delta opioid receptor expressed in CHO cell membrane incubated for 60 mins by liquid scintillation counting method; type: cell membranes; procedure, shortened: as §1
[6] = system: Mus musculus; assay: Antinociceptive activity in CD-1 mouse model of thermal-induced nociception assessed as increase in tail withdrawal latency 1.82 umol/kg, sc measured after 2 to 24 hrs by tail-flick test; type: functional, organism-based; details: dose 1.82 µmol/kg, time hrs 2-24
Procedure, shortened: (§3)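 Male CD-1 mice, 30–35 g, 8 weeks old, 5–6 per group, each mouse tested once. Peptide or saline given sc. Radiant-heat tail-flick latency measured before dosing and at 15 min, 30 min, hourly to 8 h, and at 24 h, with a 10 s cutoff. %MPE = [(test latency − basal latency)/(cutoff − basal latency)] × 100. Two-way ANOVA with Bonferroni post hoc test, P < 0.05.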

[7] = molecular target: T3, Delta-type opioid receptor; assay: Agonist activity at human DOR stably expressed in CHO cell membranes assessed as stimulation of [35S]-GTPgammaS binding incubated for 1 hr by liquid scintillation counting assay relative to DPDPE; type: functional; details: time 60.0 min; procedure, shortened: as §2
[8] = molecular target: T2, Mu-type opioid receptor; assay: Agonist activity at human MOR expressed in CHO cell membranes assessed as stimulation of [35S]-GTPgammaS binding incubated for 1 hr by liquid scintillation counting assay relative to DAMGO; type: functional; details: time 60.0 min; procedure, shortened: as §2
[9] = molecular target: T2, Mu-type opioid receptor; assay: Agonist activity at human MOR expressed in human U2OS cells assessed as increase in beta arrestin2 recruitment incubated for 90 mins by pathhunter beta-arrestin assay; type: cell-based
Procedure, shortened: (§4)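 U2OS cells stably coexpressing hMOR and enzyme acceptor-tagged β-arrestin-2, seeded at 5000 cells/well and kept 24 h at 37 °C. Graded peptide concentrations in PBS added for 90 min at 37 °C, then detection mix for 60 min at room temperature. Chemiluminescence read-out. EC50 and Emax (relative to DAMGO) by nonlinear regression. Duplicate, three independent experiments.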

[10] = molecular target: T2, Mu-type opioid receptor; assay: Agonist activity at human MOR expressed in human U2OS cells assessed as increase in beta arrestin2 recruitment incubated for 90 mins by pathhunter beta-arrestin assay relative to DAMGO; type: cell-based; details: filed as partial agonist; procedure, shortened: as §4
[11] = molecular target: T1, Kappa-type opioid receptor; assay: Agonist activity at human KOR stably expressed in CHO cell membranes assessed as stimulation of [35S]-GTPgammaS binding incubated for 1 hr by liquid scintillation counting assay; type: functional; procedure, shortened: as §2
[12] = molecular target: T4, Neurotensin receptor type 1 (Homo sapiens, UniProt P30989); assay: Agonist activity at human NTS1 expressed in HEK293 cells co-expressing Galphaq/RlucII/GFP10-Ggamma1/Gbeta1 assessed as increase in Galphaq activation incubated for 10 mins in presence of coelenterazine 400A by BRET assay; type: cell-based
[13] = molecular target: T1, Kappa-type opioid receptor; assay: Agonist activity at human KOR stably expressed in CHO cell membranes assessed as stimulation of [35S]-GTPgammaS binding incubated for 1 hr by liquid scintillation counting assay relative to U69593; type: functional; details: time 60.0 min; procedure, shortened: as §2
[14] = molecular target: Neurotensin receptor type 2 (Homo sapiens, UniProt O95665); assay: Displacement of [125I]-neurotensin from human recombinant NTS2 stably expressed in human 1321N1 cell membranes incubated for 60 mins by gamma counter method
[15] = system: Mus musculus; assay: Antinociceptive activity in CD-1 mouse model of thermal-induced nociception assessed as increase in tail withdrawal latency at 5.52 umol/kg, sc measured after 3 hrs by tail-flick test; type: functional, organism-based; details: dose 5.52 µmol/kg, time hrs >=3; procedure, shortened: as §3
[16] = molecular target: T4, Neurotensin receptor type 1; assay: Agonist activity at human NTS1 expressed in HEK293 cells co-expressing Galphaq/RlucII/GFP10-Ggamma1/Gbeta1 assessed as increase in Gq activation incubated for 10 mins in presence of coelenterazine 400A by BRET assay relative to NT (8-13); type: cell-based
[17] = molecular target: T4, Neurotensin receptor type 1; assay: Displacement of [125I]-neurotensin from human recombinant NTS1 stably expressed in CHO-K1 cell membranes incubated for 60 mins by gamma counter method
[18] = molecular target: T2, Mu-type opioid receptor; assay: Agonist activity at human MOR stably expressed in CHO cell membranes assessed as stimulation of [35S]-GTPgammaS binding incubated for 1 hr by liquid scintillation counting assay; type: functional; procedure, shortened: as §2
[19] = system: Mus musculus; assay: Antinociceptive activity in CD-1 mouse model of thermal-induced nociception assessed as maximum possible effect at 5.52 umol/kg, sc measured at 1 hr interval for 2 to 3 hrs by tail-flick test; type: functional; details: dose 5.52 µmol/kg; time hrs 2-3; procedure, shortened: as §3
[20] = molecular target: T2, Mu-type opioid receptor; assay: Potency index, ratio of PK20 Ki to test compound Ki for displacement of [3H]-DAMGO from recombinant human mu opioid receptor expressed in CHO cell membranes
[21] = molecular target: T4, Neurotensin receptor type 1; assay: […], ratio of compound EC50 to NT(8-13) EC50 for agonist activity at human NTS1 expressed in HEK293 cells co-expressing Galphaq/RlucII/GFP10-Ggamma1/Gbeta1 assessed as increase in Gq activation incubated for 10 mins in presence of coelenterazine 400A by measuring fold value by BRET assay; type: cell-based; details: hek293, 10 min
[22] = system: Mus musculus; assay: Antinociceptive activity in CD-1 mouse model of thermal-induced nociception assessed as increase in tail withdrawal latency at 2.64 umol/kg, sc measured up to 8 hrs by tail-flick test; type: functional, organism-based; details: dose 2.64 µmol/kg, time hrs <=8; procedure, shortened: as §3
[23] = system: Mus musculus; assay: Antinociceptive activity in CD-1 mouse model of thermal-induced nociception assessed as maximum possible effect at 2.64 uM/kg, sc measured at 1 hr interval for 2 to 7 hrs by tail-flick test; type: functional; details: dose 2.64 µmol/kg; time hrs 2-7; procedure, shortened: as §3

Sequence of Neurotensin receptor type 2 (O95665 whole entry): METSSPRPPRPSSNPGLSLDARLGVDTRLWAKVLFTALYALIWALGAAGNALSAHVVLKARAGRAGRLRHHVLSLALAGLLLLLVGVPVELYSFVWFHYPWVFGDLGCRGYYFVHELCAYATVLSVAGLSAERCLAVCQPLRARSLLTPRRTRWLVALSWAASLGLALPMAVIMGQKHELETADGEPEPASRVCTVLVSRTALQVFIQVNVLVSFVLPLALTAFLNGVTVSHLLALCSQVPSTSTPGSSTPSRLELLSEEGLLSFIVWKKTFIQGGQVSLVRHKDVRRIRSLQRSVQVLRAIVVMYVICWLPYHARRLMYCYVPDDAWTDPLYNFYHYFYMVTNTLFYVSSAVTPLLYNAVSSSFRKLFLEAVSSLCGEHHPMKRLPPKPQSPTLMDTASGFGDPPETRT
T1 sequence (P41145 whole entry): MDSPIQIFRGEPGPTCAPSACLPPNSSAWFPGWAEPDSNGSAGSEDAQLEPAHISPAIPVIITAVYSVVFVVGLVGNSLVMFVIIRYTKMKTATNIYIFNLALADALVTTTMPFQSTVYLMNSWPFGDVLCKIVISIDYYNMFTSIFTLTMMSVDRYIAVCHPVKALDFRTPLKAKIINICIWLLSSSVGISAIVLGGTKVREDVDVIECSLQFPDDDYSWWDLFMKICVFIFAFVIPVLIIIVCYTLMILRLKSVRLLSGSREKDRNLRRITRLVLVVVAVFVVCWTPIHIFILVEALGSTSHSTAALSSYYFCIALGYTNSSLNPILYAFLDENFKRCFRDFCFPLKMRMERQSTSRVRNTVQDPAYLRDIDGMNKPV
T3 sequence (P41143 whole entry): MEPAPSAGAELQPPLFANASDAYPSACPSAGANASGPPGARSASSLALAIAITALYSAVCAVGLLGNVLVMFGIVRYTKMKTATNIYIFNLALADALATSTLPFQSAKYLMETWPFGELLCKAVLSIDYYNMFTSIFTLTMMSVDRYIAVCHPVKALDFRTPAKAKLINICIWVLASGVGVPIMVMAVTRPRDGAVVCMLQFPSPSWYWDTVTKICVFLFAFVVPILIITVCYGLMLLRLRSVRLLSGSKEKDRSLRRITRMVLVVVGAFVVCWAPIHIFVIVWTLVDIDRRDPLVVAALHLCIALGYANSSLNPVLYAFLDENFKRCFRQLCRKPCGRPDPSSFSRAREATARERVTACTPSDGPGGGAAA
T4 sequence (P30989 whole entry): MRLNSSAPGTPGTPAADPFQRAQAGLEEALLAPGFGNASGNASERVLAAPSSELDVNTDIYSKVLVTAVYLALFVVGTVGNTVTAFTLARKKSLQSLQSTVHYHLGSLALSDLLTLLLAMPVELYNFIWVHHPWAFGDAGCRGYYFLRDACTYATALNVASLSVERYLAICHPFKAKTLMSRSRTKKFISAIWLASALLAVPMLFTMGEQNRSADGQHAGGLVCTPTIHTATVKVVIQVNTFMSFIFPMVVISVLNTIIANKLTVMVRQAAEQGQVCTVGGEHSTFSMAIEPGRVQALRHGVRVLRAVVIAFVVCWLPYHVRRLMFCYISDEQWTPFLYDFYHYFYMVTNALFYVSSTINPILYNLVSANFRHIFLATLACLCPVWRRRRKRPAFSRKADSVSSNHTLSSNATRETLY
T2 sequence (P35372 whole entry): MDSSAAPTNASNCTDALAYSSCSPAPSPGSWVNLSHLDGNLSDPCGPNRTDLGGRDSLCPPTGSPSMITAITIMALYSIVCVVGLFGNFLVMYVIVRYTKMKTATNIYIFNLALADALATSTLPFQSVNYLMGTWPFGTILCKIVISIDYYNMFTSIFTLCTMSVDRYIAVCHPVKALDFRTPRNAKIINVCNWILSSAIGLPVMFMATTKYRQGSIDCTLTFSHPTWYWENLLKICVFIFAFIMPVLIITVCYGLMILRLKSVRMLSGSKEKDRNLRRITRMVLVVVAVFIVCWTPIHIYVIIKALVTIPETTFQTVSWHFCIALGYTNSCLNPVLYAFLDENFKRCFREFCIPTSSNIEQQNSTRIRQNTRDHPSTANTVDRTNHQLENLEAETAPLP

Cc1cc(O)cc(C)c1C[C@H](N)C(=O)N[C@H](CCCNC(=N)N)C(=O)N[C@H]1Cc2ccccc2CN(CCC(N)=O)C1=O
MPE [1]: 80% | Ki [2]: 16.6 nM | Ki [3]: 0.14 nM | EC50 [4]: 1.27 nM | Ki [5]: 1.51 nM | Activity [6]: inactive | Emax ([7]; filed as agonist): 104% | Emax ([8]; filed as agonist): 100% | EC50 [9]: 5.53 nM | Emax [10]: 107% | EC50 [11]: > 10000 nM

Cc1cc(O)cc(C)c1C[C@H](N)C(=O)N[C@H](CCCCN)C(=O)N[C@@H](Cc1ccccc1)C(=O)N[C@@H](Cc1ccccc1)C(=O)N[C@@H](CCCCN)C(=O)N[C@@H](CCCCN)C(=O)N1CCC[C@H]1C(=O)N[C@@H](Cc1ccccc1)C(=O)N[C@H](C(=O)N[C@@H](CC(C)C)C(=O)O)C(C)(C)C (H-[Dmt][dK]FFKKPF[Tle]L-OH)
EC50 [12]: 19.1 nM | Ki [2]: 33.5 nM | Emax ([13]; filed as partial agonist): 65% | Ki [3]: 4.13 nM | Ki [14]: 29.5 nM | EC50 [4]: 479 nM | Ki [5]: 46.4 nM | Activity [15]: inactive | Emax ([7]; filed as partial agonist): 78% | Emax ([8]; filed as partial agonist): 91% | EC50 [9]: 956 nM | Emax [16]: 101% | Ki [17]: 188 nM | EC50 [18]: 13.3 nM | Emax [10]: 69% | MPE [19]: 80% | EC50 [11]: 47.1 nM

Cc1cc(O)cc(C)c1C[C@H](N)C(=O)N[C@H](CCCNC(=N)N)C(=O)N[C@H]1Cc2ccccc2CN(CCC(=O)N[C@@H](CCCNC(=N)N)C(=O)N[C@@H](CCCNC(=N)N)C(=O)N2CCC[C@H]2C(=O)N2Cc3ccc(O)cc3C[C@H]2C(=O)N[C@H](C(=O)N[C@@H](CC(C)C)C(=O)O)C(C)(C)C)C1=O (H-[Dmt][dR][X1]RRP[X2][Tle]L-OH)
EC50 [12]: 1900 nM | Ki [2]: 22.4 nM | Emax [13]: 20% | Ki [3]: 1.67 nM | Ki [14]: 1.72 nM | EC50 [4]: 227 nM | Ki [5]: 105 nM | Ratio Ki [20]: 2 | Ratio EC50 [21]: 13000 | Emax ([7]; filed as agonist): 97% | Emax ([8]; filed as agonist): 98% | EC50 [9]: 934 nM | Emax [16]: 74% | Ki [17]: 4710 nM | EC50 [18]: 4.56 nM | Emax [10]: 67% | EC50 [11]: 399 nM

Cc1cc(O)cc(C)c1C[C@H](NC(=O)[C@@H]1CCCN1C(=O)[C@H](CCCNC(=N)N)NC(=O)C[C@H](CCCNC(=N)N)NC(=O)CCN1Cc2ccccc2C[C@H](NC(=O)[C@@H](CCCNC(=N)N)NC(=O)[C@@H](N)Cc2c(C)cc(O)cc2C)C1=O)C(=O)N[C@H](C(=O)N[C@@H](CC(C)C)C(=O)O)C(C)(C)C (H-[Dmt][dR][X1][β3hR]RP[Dmt][Tle]L-OH)
EC50 [12]: 0.86 nM | Ki [2]: 27.9 nM | Emax ([13]; filed as partial agonist): 46% | Ki [3]: 1.75 nM | Ki [14]: 0.003 nM | EC50 [4]: 305 nM | Ki [5]: 101 nM | Emax ([7]; filed as agonist): 99% | Emax ([8]; filed as agonist): 94% | EC50 [9]: 1070 nM | Emax [16]: 114% | Ki [17]: 4 nM | Activity [22]: Active | EC50 [18]: 28.7 nM | Emax [10]: 68% | MPE [23]: >=80% | EC50 [11]: 158 nM
